Among the data in ChEMBL document CHEMBL1124128, “Angiotensin-converting enzyme inhibitors. Mercaptan, carboxyalkyl dipeptide, and phosphinic acid inhibitors incorporating 4-substituted prolines” (J Med Chem, 1988) are IC50, inhibition in vivo and T50 values, retold here.

The structures appear in SMILES notation. pIC50: −log10 of the molar value.

Test [1] has as its target T1, Angiotensin-converting enzyme (Rattus norvegicus, UniProt P47820).
T1 sequence (P47820 whole entry): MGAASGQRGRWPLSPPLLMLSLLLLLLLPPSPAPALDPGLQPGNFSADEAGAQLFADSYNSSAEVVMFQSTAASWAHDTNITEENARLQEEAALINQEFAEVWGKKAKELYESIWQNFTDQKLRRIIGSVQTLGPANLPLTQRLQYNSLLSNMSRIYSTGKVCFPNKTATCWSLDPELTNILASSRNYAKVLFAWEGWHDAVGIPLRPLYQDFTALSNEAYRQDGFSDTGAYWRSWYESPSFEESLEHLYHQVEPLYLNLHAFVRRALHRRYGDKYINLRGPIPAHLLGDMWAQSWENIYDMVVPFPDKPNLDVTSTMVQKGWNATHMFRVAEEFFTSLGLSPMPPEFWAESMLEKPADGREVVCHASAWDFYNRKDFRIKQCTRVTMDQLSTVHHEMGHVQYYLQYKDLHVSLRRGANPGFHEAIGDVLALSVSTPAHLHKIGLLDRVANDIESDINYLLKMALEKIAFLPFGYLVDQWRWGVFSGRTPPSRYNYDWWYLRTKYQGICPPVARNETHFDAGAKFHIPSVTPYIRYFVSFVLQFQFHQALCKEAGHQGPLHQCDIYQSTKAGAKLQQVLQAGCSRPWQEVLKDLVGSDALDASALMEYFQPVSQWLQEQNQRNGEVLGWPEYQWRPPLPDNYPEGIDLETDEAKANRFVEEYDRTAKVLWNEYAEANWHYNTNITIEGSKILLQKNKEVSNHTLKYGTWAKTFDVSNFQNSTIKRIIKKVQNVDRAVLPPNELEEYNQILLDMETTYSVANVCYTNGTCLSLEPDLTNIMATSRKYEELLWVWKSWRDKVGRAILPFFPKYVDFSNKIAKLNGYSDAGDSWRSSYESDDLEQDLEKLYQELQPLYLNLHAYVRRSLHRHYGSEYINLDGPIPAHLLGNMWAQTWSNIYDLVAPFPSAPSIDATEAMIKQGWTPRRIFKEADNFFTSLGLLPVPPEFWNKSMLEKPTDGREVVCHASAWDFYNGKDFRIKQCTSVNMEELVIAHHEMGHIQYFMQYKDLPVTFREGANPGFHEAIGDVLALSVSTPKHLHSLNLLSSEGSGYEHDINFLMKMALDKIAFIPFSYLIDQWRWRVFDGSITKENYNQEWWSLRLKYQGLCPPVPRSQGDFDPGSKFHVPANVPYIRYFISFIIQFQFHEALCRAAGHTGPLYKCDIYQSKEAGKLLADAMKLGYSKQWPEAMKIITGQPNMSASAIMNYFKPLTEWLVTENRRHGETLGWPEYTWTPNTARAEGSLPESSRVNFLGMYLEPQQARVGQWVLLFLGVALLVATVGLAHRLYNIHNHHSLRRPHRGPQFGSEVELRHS
The test is described as follows: In vitro inhibitory activity against angiotensin I converting enzyme of rats. Particulars: read-out: I50.

The test system of test [2] is Rattus norvegicus. Description: % Inhibition of angiotensin-I induced pressor response in normotensive rats after intravenous dosing of 0.015 umol/kg. The test is classed as functional. In outline: (§1)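 Male Sprague–Dawley rats (225–275 g) fitted with indwelling abdominal aorta and vena cava catheters, recovered at least 2 weeks, then tested conscious and unrestrained. Aortic pressure was recorded directly. Pressor responses to AI (310 ng/kg iv) and AII (100 ng/kg iv) were taken before dosing. Compound was given iv in water or 5% NaHCO3, and responses were followed up to 70 min. Maximum % inhibition is the mean of four animals per dose.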

In test [3] the test system is Rattus norvegicus. Description: % Inhibition of angiotensin-I induced pressor response in normotensive rats after intravenous dosing of 0.05 umol/kg. The test is classed as functional. An outline of the steps: as §1
The subject of test [4] is Rattus norvegicus. Description: % Inhibition of angiotensin-I induced pressor response in normotensive rats after intravenous dosing of 0.15 umol/kg. The test is classed as functional. In outline:
(§2)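 Conscious, unrestrained male Sprague–Dawley rats (225–275 g) with indwelling aortic and vena caval catheters, allowed at least 2 weeks of recovery. Aortic pressure recorded directly. Baseline pressor responses to AI (310 ng/kg iv) and AII (100 ng/kg iv) were taken first. Compound was given iv in 0.1 mL water or 5% NaHCO3, and responses were followed for up to 70 min. Maximum % inhibition is the mean of four animals per dose.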

Test [5] deals with T2, Angiotensin-converting enzyme (Rattus norvegicus) (UniProt P47820).
T2 sequence (whole entry): T1 sequence (P47820 whole entry)
Description: In vitro inhibition of rat Angiotensin I converting enzyme.

In test [6] the test system is Rattus norvegicus. Description: % Inhibition of angiotensin-I induced pressor response in normotensive rats after intravenous dosing of 0.5 umol/kg. Type of test: functional. An outline of the steps: as §2
For test [7], the system named is Rattus norvegicus. The test is described as follows: % Inhibition of angiotensin-I induced pressor response in normotensive rats after peroral dosing of 0.5 umol/kg. The test is classed as functional. Particulars: po. In outline: (§3)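 Conscious, unrestrained catheterized male Sprague–Dawley rats (225–275 g) had direct aortic pressure recording. Baseline pressor responses were taken to AI (310 ng/kg iv) and AII (100 ng/kg iv). Compound was given orally in water, 5% NaHCO3 or 1% agar suspension. AI and AII responses were then tracked up to 280 min. Maximum % inhibition is the mean response of four animals per dose.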

Test [8] concerns Rattus norvegicus. The test is described as follows: % Inhibition of angiotensin-I induced pressor response in normotensive rats after peroral dosing of 1.5 umol/kg. Type of test: functional. Conditions: po. An outline of the steps: as §3
In test [9] the test system is Rattus norvegicus. The test is described as follows: % Inhibition of angiotensin-I induced pressor response in normotensive rats after peroral dosing of 5 umol/kg. Particulars: po. The test is classed as functional. An outline of the steps:
as §3

Test [10] concerns Rattus norvegicus. The test is described as follows: % Inhibition of angiotensin-I induced pressor response in normotensive rats after peroral dosing of 15 umol/kg. The test is classed as functional. Conditions: po. An outline of the steps:
as §3

Test [11] deals with Rattus norvegicus. The test is described as follows: % Inhibition of angiotensin-I induced pressor response in normotensive rats after intravenous dosing of 1.5 umol/kg. Type of test: functional. In outline:
as §2

What is called inhibition in vivo is how much of the control response was suppressed. Higher therefore signals strong suppression. Turning to `CS[C@@H]1C[C@@H](C(=O)O)N(C(=O)[C@H](C)N[C@@H](CCc2ccccc2)C(=O)O)C1`, in test [1], the pIC50 is 8.30. In the test with Rattus norvegicus [2], this compound gave an inhibition in vivo at 0.015 µmol/kg of 29%. The compound also gave an inhibition in vivo at 0.05 µmol/kg with Rattus norvegicus [3] of 69%. In addition, the inhibition in vivo at 0.15 µmol/kg in the test with Rattus norvegicus [4] was 77%.

As for `C[C@H](CS)C(=O)N1C[C@@H](Sc2ccccc2)C[C@H]1C(=O)O` [ZOFENOPRILAT], in [1], the pIC50 is 8.10.

As to `C[C@H](CS)C(=O)N1C[C@@H](Oc2ccc3ccccc3c2)C[C@H]1C(=O)O`, the pIC50 in test [1] was 7.89.

For `C[C@H](CS)C(=O)N1C[C@@H](Sc2ccc(Cl)cc2)C[C@H]1C(=O)O`, the pIC50 in test [1] was 7.96.

For `C[C@H](CS)C(=O)N1CC2(C[C@H]1C(=O)O)OCCO2`, the pIC50 in test [1] is 8.54.

`C[C@H](CS)C(=O)N1C[C@@H](Sc2ccc(F)cc2)C[C@H]1C(=O)O`: the pIC50 in test [1] was 7.77.

Turning to `C[C@H](CS)C(=O)N1C[C@@H](Oc2ccccc2)C[C@H]1C(=O)O`, the pIC50 in test [1] was 7.01.

Consider `C[C@H](N[C@@H](CCc1ccccc1)C(=O)O)C(=O)N1C[C@@H](C2CCCCC2)C[C@H]1C(=O)O`, for which, in [1], the pIC50 is 8.30. Further, in the test on Rattus norvegicus [2], the inhibition in vivo at 0.015 µmol/kg stood at 21%. In addition, in the test with Rattus norvegicus [3], the inhibition in vivo at 0.05 µmol/kg amounted to 48%. Moreover, the inhibition in vivo at 0.15 µmol/kg with Rattus norvegicus [4] turned out to be 92%.

The compound `O=C(O)[C@@H]1C[C@H](c2ccccc2)CN1C(=O)CP(=O)(O)CCCCc1ccccc1` returned a T50 in test [5] of 7 nM. This compound yielded an inhibition in vivo at 0.05 µmol/kg with Rattus norvegicus [3] of 16%. The compound also gave an inhibition in vivo at 0.15 µmol/kg in the test on Rattus norvegicus [4] of 69%. The compound also registered an inhibition in vivo at 0.5 µmol/kg in the test with Rattus norvegicus [6] of 97%.

As to `CO[C@H]1C[C@@H](C(=O)O)N(C(=O)[C@H](C)CS)C1`, the pIC50 in test [1] is 8.55.

Take `C[C@H](CS)C(=O)N1C[C@H](O)C[C@H]1C(=O)O`: the pIC50 in [1] was 7.59.

In the case of `CS[C@H]1C[C@@H](C(=O)O)N(C(=O)[C@H](C)CS)C1`, in [1], the pIC50 is 8.52.

`CCOC(=O)[C@H](CCc1ccccc1)N[C@@H](C)C(=O)N1C[C@@H](Sc2ccccc2)C[C@H]1C(=O)O` came in with an inhibition in vivo at 0.5 µmol/kg in the test on Rattus norvegicus [7] of 29%. The same compound yielded an inhibition in vivo at 1.5 µmol/kg in the test with Rattus norvegicus [8] of 81%. Moreover, in the test with Rattus norvegicus [9], the inhibition in vivo at 5 µmol/kg turned out to be 86%.

As to `CO[C@@H]1C[C@@H](C(=O)O)N(C(=O)[C@H](C)CS)C1`, the pIC50 in test [1] was 7.92.

Consider `C[C@H](N[C@@H](CCc1ccccc1)C(=O)O)C(=O)N1C[C@H](Sc2ccccc2)C[C@H]1C(=O)O`, for which the pIC50 in [1] is 8.70. The inhibition in vivo at 0.015 µmol/kg in the test with Rattus norvegicus [2] worked out at 57%. In the test on Rattus norvegicus [3], this compound had an inhibition in vivo at 0.05 µmol/kg of 94%.

For the compound `C[C@H](N[C@@H](CCc1ccccc1)C(=O)O)C(=O)N1CCC[C@H]1C(=O)O` [ENALAPRILAT ANHYDROUS], the inhibition in vivo at 0.015 µmol/kg with Rattus norvegicus [2] was determined as 11%. In addition, in the test on Rattus norvegicus [3], the inhibition in vivo at 0.05 µmol/kg is 67%. For the same compound, the inhibition in vivo at 0.15 µmol/kg with Rattus norvegicus [4] was 90%. Moreover, the inhibition in vivo at 5 µmol/kg in the test with Rattus norvegicus [9] came to 46%. The compound also showed an inhibition in vivo at 15 µmol/kg in the test with Rattus norvegicus [10] of 85%.

In the case of `CS[C@H]1C[C@@H](C(=O)O)N(C(=O)CP(=O)(O)CCCCc2ccccc2)C1`, the T50 in test [5] worked out at 32 nM. The inhibition in vivo at 0.15 µmol/kg with Rattus norvegicus [4] came out at 29%. In the test on Rattus norvegicus [6], this compound returned an inhibition in vivo at 0.5 µmol/kg of 69%. Also, the inhibition in vivo at 1.5 µmol/kg in the test on Rattus norvegicus [11] was determined as 89%.

Take `C[C@H](CS)C(=O)N1C[C@@H](Sc2ccc3ccccc3c2)C[C@H]1C(=O)O`: in test [1], the pIC50 is 7.02.
